Assay results gathered from unrelated publications.
Protocols differ between the studies behind these lines.
Slc6a4: Sodium-dependent serotonin transporter (Slc6a4, Rattus norvegicus, UniProt P31652)
BRD4 BD1: Bromodomain-containing protein 4, BD1 (BRD4, Homo sapiens, UniProt O60885)
CYP2A6: Cytochrome P450 2A6 (CYP2A6, Homo sapiens, UniProt P11509)
HTR1D: 5-hydroxytryptamine receptor 1D (HTR1D, Homo sapiens, UniProt P28221)

COc1cc(C2Oc3c(OC)cccc3C3CC(c4cc(C)ccc4O)=NN32)ccc1O (centres unmarked)  Kd (Prostaglandin E synthase 3 (Homo sapiens, UniProt Q15185); binding, MST): 1180 nM
CN(C)CCN(Cc1ccccc1)Cc1c(F)cccc1Cl  Ki (Slc6a4; ligand displacement, radioligand): 212 nM
COc1cc2c(cc1OC)C(=O)N(CCCCN1C(=O)/C(=N\NC(=S)N(C)C)c3ccccc31)CC2  EC50 (ATP-dependent translocase ABCB1 (ABCB1, Homo sapiens, UniProt P08183); transporter efflux, inhibitor, fluorescence; MDCK-MDR1): 11000 nM
Oc1ccc(-c2nc(-c3ccncc3)c(-c3ccc(F)cc3)[nH]2)cc1  Kd (BRD4 BD1; binding, ITC): 3420 nM
C#Cc1cccc2oc(-c3ccccc3)cc(=O)c12  Ki (CYP2A6; enzyme activity, inhibitor; 6 min, pH 7.6): > 25000 nM
Cc1c(C(=O)NN2CCOCC2)nn(-c2ccc(Cl)cc2Cl)c1-c1ccc(I)cc1  Ki (Mu-type opioid receptor (OPRM1, Homo sapiens, UniProt P35372); ligand displacement, radioligand; cell membranes): 2140 nM
CC(=O)N[C@H](C(=O)N1C[C@H](O)C[C@H]1C(=O)NCc1ccc(-c2scnc2C)cc1)C(C)(C)SCCCCCCNC(=O)C[C@@H]1N=C(c2ccc(Cl)cc2)c2c(sc(C)c2C)-n2c(C)nnc21  Kd (Bromodomain-containing protein 4, BD2 (BRD4, Homo sapiens, UniProt O60885); binding): 44 nM
CN(C)c1ccc(C(CNC(=O)c2ccc(Br)cc2)N(C)C)cc1 (centres unmarked)  Ki (Slc6a4; ligand displacement, radioligand): 305 nM
Cn1nnc2ccc(NC(=O)c3cccc(C(=O)O)c3)cc21  Kd (BRD4 BD1; binding, competition with immobilised ligand): 6900 nM
CCCCN1CCC(COC(=O)c2ccc(N)c(OCF)c2)CC1  Ki (HTR1D; cell-free assay, radioligand): > 10000 nM
O[C@H]1[C@H](n2cnc3c(NC(C4CCCCC4)C4CCCCC4)nc(Cl)nc32)[C@H]2C[C@@]2(CF)[C@H]1O  Ki (HTR1D; cell-free assay, radioligand): 1990 nM
C#Cc1ccc2oc(-c3ccccc3)cc(=O)c2c1  Ki (CYP2A6; enzyme activity, inhibitor; 6 min, pH 7.6): > 25000 nM
Nc1nc2c(ncn2[C@@H]2O[C@H](COP(=O)(O)OP(=O)(O)O)[C@@H](OP(=O)(O)OP(=O)(O)O)[C@H]2O)c(=O)[nH]1  Kd (mpl (Escherichia coli, UniProt P37773); binding, ITC): 752000 nM
C#Cc1ccc2c(=O)cc(-c3ccccc3)oc2c1  Ki (CYP2A6; enzyme activity, inhibitor; 6 min, pH 7.6): > 25000 nM
Cc1cnc(-c2ccc(-c3ccc(NC(=O)Nc4c(F)cc(F)cc4F)cc3F)c3c2C(=O)NC3)[nH]1  Kd (Tyrosine-protein kinase Yes (YES1, Homo sapiens, UniProt P07947); binding, competition with immobilised ligand): 310 nM
C#Cc1cccc(-c2cc(=O)c3ccccc3o2)c1  Ki (CYP2A6; enzyme activity, inhibitor; 6 min, pH 7.6): > 25000 nM
CNC(=O)[C@@]12C[C@@H]1[C@@H](n1cnc3c(NC)nc(C#C[c-]4cccc4)nc31)[C@H](O)[C@@H]2O.[Fe+2].c1cc[cH-]c1  Ki (Adenosine receptor A3 (Mus musculus, UniProt Q61618); ligand displacement, radioligand; cell membranes): 5.46 nM
